How the values were obtained:
[1] = molecular target: T1, β-glucosidase/β-galactosidase from Agrobacterium sp. (Agrobacterium sp., UniProt P12614); assay: Agrobacterium sp. β-galactosidase/-glucosidase inhibition; type: biochemical
T1 sequence (P12614 1-459): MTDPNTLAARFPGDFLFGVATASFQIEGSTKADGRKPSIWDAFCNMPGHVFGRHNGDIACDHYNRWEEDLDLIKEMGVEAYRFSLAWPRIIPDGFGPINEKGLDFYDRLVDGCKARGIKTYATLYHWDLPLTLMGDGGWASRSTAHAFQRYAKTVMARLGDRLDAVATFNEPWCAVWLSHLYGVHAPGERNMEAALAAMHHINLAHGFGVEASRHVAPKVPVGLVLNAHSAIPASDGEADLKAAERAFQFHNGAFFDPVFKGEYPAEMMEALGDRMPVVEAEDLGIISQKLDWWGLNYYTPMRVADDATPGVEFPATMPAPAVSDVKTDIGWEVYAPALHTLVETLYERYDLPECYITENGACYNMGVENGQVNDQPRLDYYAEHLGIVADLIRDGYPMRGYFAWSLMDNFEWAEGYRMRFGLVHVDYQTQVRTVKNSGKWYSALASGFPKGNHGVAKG

[2] = molecular target: β-galactosidase from E. coli (Escherichia coli, UniProt P00722); assay: E. coli β-galactosidase inhibition; type: biochemical
[3] = molecular target: α-galactosidase from green coffee beans (Coffea arabica, UniProt Q42656); assay: Green coffee bean α-galactosidase inhibition; type: biochemical
[4] = molecular target: T2, human lysosomal β-galactosidase (Homo sapiens, UniProt P16278); assay: Human lysosomal β-galactosidase inhibition; type: biochemical
T2 sequence (P16278 29-677): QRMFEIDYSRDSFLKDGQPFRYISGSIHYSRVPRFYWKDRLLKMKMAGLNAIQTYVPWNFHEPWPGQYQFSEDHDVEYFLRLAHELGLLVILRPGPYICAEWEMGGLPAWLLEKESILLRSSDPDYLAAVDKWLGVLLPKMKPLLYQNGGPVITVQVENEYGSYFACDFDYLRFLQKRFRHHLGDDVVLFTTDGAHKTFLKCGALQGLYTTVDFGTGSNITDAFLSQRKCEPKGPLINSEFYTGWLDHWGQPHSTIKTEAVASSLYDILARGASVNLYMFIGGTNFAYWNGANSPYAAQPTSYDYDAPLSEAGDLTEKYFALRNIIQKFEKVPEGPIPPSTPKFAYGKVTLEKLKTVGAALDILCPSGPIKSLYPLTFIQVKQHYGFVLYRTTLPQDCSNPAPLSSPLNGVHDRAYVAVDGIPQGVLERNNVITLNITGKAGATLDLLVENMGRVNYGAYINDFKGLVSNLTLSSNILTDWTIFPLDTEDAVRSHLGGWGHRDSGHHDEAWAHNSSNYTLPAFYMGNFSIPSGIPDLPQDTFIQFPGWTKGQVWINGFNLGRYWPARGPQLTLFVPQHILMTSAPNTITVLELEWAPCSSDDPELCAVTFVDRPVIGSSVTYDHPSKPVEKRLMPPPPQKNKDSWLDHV

[5] = molecular target: T3, β-galactosidase p.Arg483Pro mutation (Felis catus, UniProt O19015, R483P); assay: Intracellular β-galactosidase activity in GM1 gangliosidosis feline fibroblasts; type: cell-based, cat; settings: 5 days; for maximal increase of intracellular β-galactosidase activity: relative to DMSO treated cells
T3 sequence (O19015 30-669 R483P): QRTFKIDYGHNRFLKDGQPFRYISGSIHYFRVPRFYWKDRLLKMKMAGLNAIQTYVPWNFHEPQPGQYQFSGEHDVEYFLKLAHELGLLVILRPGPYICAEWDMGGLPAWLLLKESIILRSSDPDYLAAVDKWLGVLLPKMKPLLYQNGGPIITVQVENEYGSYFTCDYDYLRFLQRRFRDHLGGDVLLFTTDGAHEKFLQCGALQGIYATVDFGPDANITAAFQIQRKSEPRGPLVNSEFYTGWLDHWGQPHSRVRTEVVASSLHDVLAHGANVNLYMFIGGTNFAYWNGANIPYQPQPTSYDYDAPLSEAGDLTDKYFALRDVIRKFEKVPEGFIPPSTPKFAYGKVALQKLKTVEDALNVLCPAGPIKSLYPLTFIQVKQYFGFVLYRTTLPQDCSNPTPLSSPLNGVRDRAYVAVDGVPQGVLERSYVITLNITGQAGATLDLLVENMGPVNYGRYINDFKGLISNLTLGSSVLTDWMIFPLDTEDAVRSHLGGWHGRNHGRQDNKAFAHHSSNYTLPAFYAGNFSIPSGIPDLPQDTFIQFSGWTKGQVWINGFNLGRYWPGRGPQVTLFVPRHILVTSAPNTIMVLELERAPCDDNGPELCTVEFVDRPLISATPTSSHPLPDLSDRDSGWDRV
How it was run: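 GM1 gangliosidosis fibroblasts from an affected cat (β-galactosidase p.Arg483Pro) treated 5 days with escalating doses of test compound dissolved in DMSO. Cells lysed; intracellular β-galactosidase measured with fluorogenic 4-methylumbelliferyl β-D-galactopyranoside, β-N-acetylhexosaminidase also measured with MU substrate. Activity normalized to DMSO-treated cells.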

Chain of β-galactosidase from E. coli (P00722 2-1024 limits assumed): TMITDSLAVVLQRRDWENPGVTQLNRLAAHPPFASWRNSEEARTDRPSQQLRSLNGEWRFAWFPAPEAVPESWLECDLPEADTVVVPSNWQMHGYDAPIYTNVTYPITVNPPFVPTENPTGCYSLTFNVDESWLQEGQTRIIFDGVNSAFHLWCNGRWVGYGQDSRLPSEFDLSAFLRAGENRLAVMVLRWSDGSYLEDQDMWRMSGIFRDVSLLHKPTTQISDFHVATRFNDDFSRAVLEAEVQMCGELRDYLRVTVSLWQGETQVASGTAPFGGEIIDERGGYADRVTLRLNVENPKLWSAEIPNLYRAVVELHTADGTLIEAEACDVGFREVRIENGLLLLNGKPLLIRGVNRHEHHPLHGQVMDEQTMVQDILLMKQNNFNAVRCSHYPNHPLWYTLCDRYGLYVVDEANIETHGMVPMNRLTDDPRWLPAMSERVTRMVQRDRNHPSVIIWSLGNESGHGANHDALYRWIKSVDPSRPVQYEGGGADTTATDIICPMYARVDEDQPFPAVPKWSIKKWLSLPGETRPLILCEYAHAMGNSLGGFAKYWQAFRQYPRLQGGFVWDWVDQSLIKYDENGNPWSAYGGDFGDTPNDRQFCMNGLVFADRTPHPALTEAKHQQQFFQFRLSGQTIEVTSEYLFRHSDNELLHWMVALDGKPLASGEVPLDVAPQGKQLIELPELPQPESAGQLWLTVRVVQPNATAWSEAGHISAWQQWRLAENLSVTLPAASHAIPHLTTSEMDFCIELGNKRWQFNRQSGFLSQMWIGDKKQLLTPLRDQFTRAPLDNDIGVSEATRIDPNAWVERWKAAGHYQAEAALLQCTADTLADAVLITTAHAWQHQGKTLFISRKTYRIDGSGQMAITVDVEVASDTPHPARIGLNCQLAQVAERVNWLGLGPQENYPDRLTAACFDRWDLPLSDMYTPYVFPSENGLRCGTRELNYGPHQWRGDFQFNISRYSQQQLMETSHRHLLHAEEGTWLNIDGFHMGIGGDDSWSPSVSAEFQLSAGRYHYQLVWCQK
Chain of α-galactosidase from green coffee beans (Q42656 16-378): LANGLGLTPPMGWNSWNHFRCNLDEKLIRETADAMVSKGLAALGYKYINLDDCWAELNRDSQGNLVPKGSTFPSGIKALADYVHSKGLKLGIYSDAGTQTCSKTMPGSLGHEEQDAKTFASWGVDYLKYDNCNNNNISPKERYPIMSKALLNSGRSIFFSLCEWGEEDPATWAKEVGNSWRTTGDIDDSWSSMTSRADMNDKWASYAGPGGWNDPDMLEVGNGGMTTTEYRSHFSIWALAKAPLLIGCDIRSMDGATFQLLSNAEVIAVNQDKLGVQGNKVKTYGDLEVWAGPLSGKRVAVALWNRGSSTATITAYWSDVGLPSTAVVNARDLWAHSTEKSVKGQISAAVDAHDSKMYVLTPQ

## CN(C)c1cccc2c(S(=O)(=O)NCCCCCCN(CCCCCCNS(=O)(=O)c3cccc4c(N(C)C)cccc34)C(=O)CCCCCN3C[C@H](O)[C@@H](O)[C@@H](O)[C@H]3CO)cccc12 [Compound 9, N-Bis(dansylaminohexyl)aminocarbonylpentyl-1,5-dideoxy-1,5-imino-D-galactitol]
[1]
  Ki: 0.63 µM
[2]
  Ki: 0.29 µM
[3]
  Ki: 2.6 µM
[4]
  IC50: 0.85 µM
[5]
  concentration at maximal increase of intracellular β-galactosidase activity: 2.1 µM
  maximal increase of intracellular β-galactosidase activity: 1.5 fold

## CCCCCCCC(=O)N(CCCCCCNS(=O)(=O)c1cccc2c(N(C)C)cccc12)CCCCCCN1C[C@H](O)[C@@H](O)[C@@H](O)[C@H]1CO [Compound 15, N-[(Dansylaminohexyl)-N-octanoylamino]hexyl-1,5-dideoxy-1,5-imino-D-galactitol]
[1]
  Ki: 0.028 µM
[2]
  Ki: 0.047 µM
[3]
  Ki: 0.2 µM
[4]
  IC50: 1.8 µM

## CN(C)c1cccc2c(S(=O)(=O)NCCCCCCN(CCCCCCNS(=O)(=O)c3cccc4c(N(C)C)cccc34)CCCCCCN3C[C@H](O)[C@@H](O)[C@@H](O)[C@H]3CO)cccc12 [Compound 13, N-Bis(dansylaminohexyl)aminohexyl-1,5-dideoxy-1,5-imino-D-galactitol]
[1]
  Ki: 0.23 µM
[2]
  Ki: 0.12 µM
[3]
  Ki: 0.53 µM
[4]
  IC50: 2.7 µM
[5]
  concentration at maximal increase of intracellular β-galactosidase activity: 3.0 µM
  maximal increase of intracellular β-galactosidase activity: 1.8 fold

## CN(C)c1cccc2c(S(=O)(=O)NCCCCCCNC(=O)CCCCCN3C[C@H](O)[C@@H](O)[C@@H](O)[C@H]3CO)cccc12 [Compound 8, N-(Dansylamino)hexylaminocarbonylpentyl-1,5-dideoxy-1,5-imino-D-galactitol]
[1]
  Ki: 0.45 µM
[4]
  IC50: 6.2 µM
[5]
  concentration at maximal increase of intracellular β-galactosidase activity: 258 µM
  range of β-galactosidase activity enhancement: large range over which it enhanced β-galactosidase activity
  maximal increase of intracellular β-galactosidase activity: 1.7 fold

Source: paper PMC3158671 (Carbohydrate Research, 2011)
